The record followed here is ChEMBL document CHEMBL1141192 (J Med Chem, 2005).

SMILES strings stand for the structures. In brackets after ≈: the same amount, converted by molar mass. Where only a bound is given, the exact number is not on record here.

Data set [1] is described as follows: Solubility in water at pH 7.4.
Another data set deals with Adenosine kinase (Homo sapiens, UniProt P55263). Kind of data set: Inhibitory activity against recombinant human adenosine kinase.
For the next data set, the system named is Rattus norvegicus. In words: Inhibition of the licking and biting response at 20 mg/kg, po in rat by formalin paw antinociceptive assay. The format is functional. The settings on record: Sprague-Dawley. In outline:
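Screening: fasted male SD rats (105–115 g), three per compound, 20 mg/kg po in 0.1% MC 15 min before 2% formalin (50 μL s.c., right hindpaw). Licking/biting scored 5 s per 30 s; percent inhibition reported for 2nd phase (15–30 min); positive control 5 mg/kg po each run.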

Sequence of Adenosine kinase (P55263 whole entry): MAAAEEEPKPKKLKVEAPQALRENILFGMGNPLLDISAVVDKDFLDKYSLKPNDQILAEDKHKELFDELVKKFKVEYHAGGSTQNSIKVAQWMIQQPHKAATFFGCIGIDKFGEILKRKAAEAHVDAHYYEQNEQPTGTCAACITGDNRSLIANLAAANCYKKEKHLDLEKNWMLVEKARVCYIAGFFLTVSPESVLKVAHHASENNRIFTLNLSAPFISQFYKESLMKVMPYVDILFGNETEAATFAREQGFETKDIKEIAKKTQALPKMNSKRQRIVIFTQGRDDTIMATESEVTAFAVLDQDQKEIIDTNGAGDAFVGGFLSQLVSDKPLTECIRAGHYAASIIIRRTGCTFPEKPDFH

The term solubility denotes the concentration that dissolves in the medium under given conditions. Lower therefore signals little dissolved substance. With `C[C@H]1O[C@@H](n2cc(-c3ccccc3)c3c(Nc4ccccc4)ncnc32)[C@H](O)[C@@H]1O`, the solubility in data set [1] is less than 0.05 µg/mL.

What is called IC50 is the concentration needed to halve the response being measured. On to `CC(C)CNc1ncnc2c1c(-c1ccccc1)cn2[C@@H]1O[C@H](C)[C@@H](O)[C@H]1O`, for which the IC50 at Adenosine kinase amounted to 140 nM. The molecule also returned a solubility in data set [1] of 3 µg/mL (≈ 7.84 µM).

One may read the inhibition in vivo as the relative decrease from the control value, in per cent. As for `C[C@H]1O[C@@H](n2cc(-c3ccccc3)c3c(NCC(=O)NCCCO)ncnc32)[C@H](O)[C@@H]1O`, the IC50 on Adenosine kinase turned out to be 16 nM. In addition, the solubility in data set [1] came out at 650 µg/mL (≈ 1470 µM). In the data set with Rattus norvegicus, the inhibition in vivo at 20 mg/kg turned out to be 4%.

With `C[C@H]1O[C@@H](n2cc(-c3ccccc3)c3c(NCC(N)=O)ncnc32)[C@H](O)[C@@H]1O`, on Adenosine kinase, the IC50 came to 2 nM. This molecule registered a solubility in data set [1] of 750 µg/mL (≈ 1960 µM).

`O=C(CNc1ncnc2c1c(-c1ccccc1)nn2[C@@H]1O[C@H](CO)[C@@H](O)[C@H]1O)Nc1ccccc1`: the IC50 on Adenosine kinase came out at 0.9 nM. Also, the solubility in data set [1] came to 7 µg/mL (≈ 14.7 µM). Besides, in the data set on Rattus norvegicus, the inhibition in vivo at 20 mg/kg was -10%.

As for `O=C(CNc1ncnc2c1c(-c1ccccc1)cn2[C@@H]1O[C@H](CO)[C@@H](O)[C@H]1O)NC1CC1`, the IC50 at Adenosine kinase came to 3 nM. In data set [1], this molecule yielded a solubility of 76 µg/mL (≈ 173 µM). Moreover, in the data set on Rattus norvegicus, the inhibition in vivo at 20 mg/kg is 21%.

Take `CCN(CC)CCNC(=O)CNc1ncnc2c1c(-c1ccccc1)cn2[C@@H]1O[C@H](C)[C@@H](O)[C@H]1O`: the IC50 on Adenosine kinase was determined as 210 nM. Further, in data set [1], the solubility is greater than 1000 µg/mL. For the same molecule, in the data set with Rattus norvegicus, the inhibition in vivo at 20 mg/kg is 11%.

For `CCCNc1ncnc2c1c(-c1ccccc1)cn2[C@@H]1O[C@H](C)[C@@H](O)[C@H]1O`, at Adenosine kinase, the IC50 turned out to be 100 nM. Further, the solubility in data set [1] came to 16 µg/mL (≈ 43.4 µM).

For the molecule `CNC(=O)Nc1ncnc2c1c(-c1ccccc1)cn2[C@@H]1O[C@H](C)[C@@H](O)[C@H]1O`, on Adenosine kinase, the IC50 turned out to be 27 nM. The solubility in data set [1] was determined as 32 µg/mL (≈ 83.5 µM).

As for `O=C(CNc1ncnc2c1c(-c1ccccc1)cn2COCCO)Nc1ccc(Cl)cc1`, on Adenosine kinase, the concentration for half-maximal inhibition (IC50) came out at 60 nM. Further, the solubility in data set [1] was less than 0.05 µg/mL. The inhibition in vivo at 20 mg/kg in the data set on Rattus norvegicus came to 31%.

Take `O=C(CNc1ncnc2c1c(-c1ccccc1)cn2[C@@H]1OC[C@@H](O)[C@H]1O)Nc1ccccc1`: the IC50 on Adenosine kinase amounted to 0.6 nM. In addition, in the data set on Rattus norvegicus, the inhibition in vivo at 20 mg/kg was 37%.

Regarding `O=C(CNc1ncnc2c1c(-c1ccccc1)cn2[C@@H]1OC[C@@H](O)[C@H]1O)NC1CC1`, the IC50 on Adenosine kinase was 20 nM. Moreover, the concentration in solution in data set [1] (solubility) came to 280 µg/mL (≈ 684 µM). Also, the inhibition in vivo at 20 mg/kg with Rattus norvegicus came to 17%.

Take `CCCNC(=O)CNc1ncnc2c1c(-c1ccccc1)cn2[C@@H]1O[C@H](C)[C@@H](O)[C@H]1O`: the IC50 on Adenosine kinase came out at 7 nM. The molecule also had a solubility in data set [1] of 38 µg/mL (≈ 89.3 µM). The inhibition in vivo at 20 mg/kg in the data set with Rattus norvegicus was 41%.

For the molecule `C[C@H]1O[C@@H](n2cc(I)c3c(NCC(=O)NC4CC4)ncnc32)[C@H](O)[C@@H]1O`, at Adenosine kinase, the IC50 came to 880 nM. This molecule also showed a solubility in data set [1] of 5 µg/mL (≈ 10.6 µM).

With `C[C@H](Nc1ncnc2c1c(-c1ccccc1)cn2[C@@H]1O[C@H](C)[C@@H](O)[C@H]1O)C(=O)NC1CC1`, at Adenosine kinase, the IC50 came to 530 nM. This molecule yielded a solubility in data set [1] of 480 µg/mL (≈ 1100 µM).

In the case of `O=C(CNc1ncnc2c1c(-c1ccccc1)nn2[C@@H]1O[C@H](CO)[C@@H](O)[C@H]1O)NC1CC1`, the IC50 on Adenosine kinase was determined as 10 nM. Also, the solubility in data set [1] was found to be 370 µg/mL (≈ 840 µM). Moreover, the inhibition in vivo at 20 mg/kg in the data set on Rattus norvegicus was determined as 6%.

As to `COCCCNC(=O)CNc1ncnc2c1c(-c1ccccc1)cn2[C@@H]1O[C@H](C)[C@@H](O)[C@H]1O`, on Adenosine kinase, the IC50 was 2 nM. For the same molecule, the inhibition in vivo at 20 mg/kg with Rattus norvegicus is 24%.

Turning to `C[C@H]1O[C@@H](n2cc(-c3ccccc3)c3c(NCC4CC4)ncnc32)[C@H](O)[C@@H]1O`, the IC50 on Adenosine kinase was 45 nM. This molecule also had a solubility in data set [1] of 0.1 µg/mL (≈ 0.263 µM).

On to `CNC(=O)CNc1ncnc2c1c(-c1ccccc1)cn2[C@@H]1O[C@H](C)[C@@H](O)[C@H]1O`, for which the IC50 at Adenosine kinase turned out to be 0.8 nM. In addition, the concentration in solution in data set [1] (solubility) was 240 µg/mL (≈ 604 µM). In the data set on Rattus norvegicus, the inhibition in vivo at 20 mg/kg came out at 35%.

Consider `C[C@H]1O[C@@H](n2cc(-c3ccccc3)c3c(NC/C(S)=N\C4CC4)ncnc32)[C@H](O)[C@@H]1O`, for which the IC50 at Adenosine kinase stood at 0.5 nM. The solubility in data set [1] was found to be 8 µg/mL (≈ 18.2 µM). In addition, the inhibition in vivo at 20 mg/kg in the data set on Rattus norvegicus came to 22%.

Regarding `C[C@H]1O[C@@H](n2cc(-c3ccccc3)c3c(NCC(=O)Nc4ccc(Cl)cc4)ncnc32)[C@H](O)[C@@H]1O`, the IC50 on Adenosine kinase turned out to be 0.2 nM. In addition, the solubility in data set [1] was less than 0.05 µg/mL. For the same molecule, the inhibition in vivo at 20 mg/kg in the data set on Rattus norvegicus was 62%.

As to `C[C@H]1O[C@@H](n2cc(-c3ccccc3)c3c(NCC(=O)NC4CCC4)ncnc32)[C@H](O)[C@@H]1O`, the IC50 at Adenosine kinase is 1.3 nM. This molecule also had a solubility in data set [1] of 44 µg/mL (≈ 101 µM). For the same molecule, in the data set with Rattus norvegicus, the inhibition in vivo at 20 mg/kg is 60%.

For `CC(C)CNC(=O)CNc1ncnc2c1c(-c1ccccc1)cn2[C@@H]1O[C@H](C)[C@@H](O)[C@H]1O`, the IC50 on Adenosine kinase was found to be 4 nM. In data set [1], this molecule registered a solubility of 7 µg/mL (≈ 15.9 µM). For the same molecule, the inhibition in vivo at 20 mg/kg in the data set on Rattus norvegicus came out at 16%.

On to `O=C(CNc1[nH]cnc2ncc(-c3ccccc3)c1-2)NC1CC1`, for which the IC50 at Adenosine kinase was greater than 10000 nM.

Take `C[C@H]1O[C@@H](n2cc(-c3ccccc3)c3c(NCCC(N)=O)ncnc32)[C@H](O)[C@@H]1O`: at Adenosine kinase, the IC50 was 2500 nM.

As for `COCCNC(=O)CNc1ncnc2c1c(-c1ccccc1)cn2[C@@H]1O[C@H](C)[C@@H](O)[C@H]1O`, the IC50 on Adenosine kinase was 38 nM. The same molecule had a solubility in data set [1] of 230 µg/mL (≈ 521 µM). The inhibition in vivo at 20 mg/kg in the data set on Rattus norvegicus worked out at 44%.

`C[C@H]1O[C@@H](n2cc(-c3ccccc3)c3c(NCC(=O)N(C)C4CC4)ncnc32)[C@H](O)[C@@H]1O`: the IC50 at Adenosine kinase was determined as 460 nM. Also, the solubility in data set [1] turned out to be 105 µg/mL (≈ 240 µM).

Regarding `C[C@H]1O[C@@H](n2cc(-c3ccccc3)c3c(NC(=O)C(=O)NC4CC4)ncnc32)[C@H](O)[C@@H]1O`, the IC50 at Adenosine kinase was determined as 1.3 nM. In data set [1], this molecule returned a solubility of 17 µg/mL (≈ 38.9 µM). The inhibition in vivo at 20 mg/kg in the data set with Rattus norvegicus is 17%.

In the case of `C[C@H]1O[C@@H](n2cc(-c3ccccc3)c3c(NC4CC4)ncnc32)[C@H](O)[C@@H]1O`, on Adenosine kinase, the concentration for half-maximal inhibition (IC50) turned out to be 380 nM. Also, in data set [1], the solubility was found to be 36 µg/mL (≈ 98.2 µM).

In the case of `C[C@H]1O[C@@H](n2cc(-c3ccccc3)c3c(NCC(=O)NCC4CC4)ncnc32)[C@H](O)[C@@H]1O`, the IC50 on Adenosine kinase worked out at 6 nM. The same molecule displayed a solubility in data set [1] of 12 µg/mL (≈ 27.4 µM). For the same molecule, in the data set on Rattus norvegicus, the inhibition in vivo at 20 mg/kg came to 42%.

Turning to `CCNC(=O)CNc1ncnc2c1c(-c1ccccc1)cn2[C@@H]1O[C@H](C)[C@@H](O)[C@H]1O`, the IC50 on Adenosine kinase was 40 nM. This molecule also displayed a solubility in data set [1] of 140 µg/mL (≈ 340 µM). In addition, the inhibition in vivo at 20 mg/kg with Rattus norvegicus amounted to 52%.

As to `C[C@H]1O[C@@H](n2cc(-c3ccccc3)c3c(NCC(=O)NCCN(C)C)ncnc32)[C@H](O)[C@@H]1O`, on Adenosine kinase, the IC50 amounted to 300 nM. This molecule also yielded a solubility in data set [1] greater than 1000 µg/mL.

As to `C[C@@H](Nc1ncnc2c1c(-c1ccccc1)cn2[C@@H]1O[C@H](C)[C@@H](O)[C@H]1O)C(=O)NC1CC1`, the IC50 on Adenosine kinase was determined as 2500 nM.

`C[C@H]1O[C@@H](n2cc(-c3ccccc3)c3c(NCC(=O)NCCCN(C)C)ncnc32)[C@H](O)[C@@H]1O`: on Adenosine kinase, the IC50 came to 145 nM. This molecule displayed a solubility in data set [1] greater than 1000 µg/mL. Further, the inhibition in vivo at 20 mg/kg with Rattus norvegicus was found to be 22%.

As for `O=C(CNc1ncnc2c1c(-c1ccccc1)cn2COCCO)NC1CC1`, the IC50 at Adenosine kinase stood at 1700 nM. The solubility in data set [1] came out at 270 µg/mL (≈ 708 µM).

`CC(C)NC(=O)CNc1ncnc2c1c(-c1ccccc1)cn2[C@@H]1O[C@H](C)[C@@H](O)[C@H]1O`: on Adenosine kinase, the IC50 was determined as 25 nM. The solubility in data set [1] amounted to 26 µg/mL (≈ 61.1 µM). The inhibition in vivo at 20 mg/kg in the data set with Rattus norvegicus is 74%.

With `C[C@H]1O[C@@H](n2cc(-c3ccccc3)c3c(NCC(=O)Nc4ccccc4)ncnc32)[C@H](O)[C@@H]1O`, the IC50 on Adenosine kinase was found to be 0.5 nM. This molecule also displayed a solubility in data set [1] of less than 0.05 µg/mL. In addition, in the data set with Rattus norvegicus, the inhibition in vivo at 20 mg/kg was 62%.

For the molecule `CCCOC(=O)Nc1ncnc2c1c(-c1ccccc1)cn2[C@@H]1O[C@H](C)[C@@H](O)[C@H]1O`, on Adenosine kinase, the IC50 came out at 4 nM.

On to `C[C@H]1O[C@@H](n2nc(-c3ccccc3)c3c(NCC(=O)NC4CC4)ncnc32)[C@H](O)[C@@H]1O`, for which, on Adenosine kinase, the concentration for half-maximal inhibition (IC50) was determined as 6 nM. This molecule also displayed a solubility in data set [1] of 620 µg/mL (≈ 1460 µM). The inhibition in vivo at 20 mg/kg with Rattus norvegicus worked out at 7%.

For `C[C@H]1O[C@@H](n2cc(-c3ccccc3)c3c(NCC(=O)NC4CCCC4)ncnc32)[C@H](O)[C@@H]1O`, the 50% inhibitory concentration (IC50) at Adenosine kinase was 1 nM. Moreover, the solubility in data set [1] is 6 µg/mL (≈ 13.3 µM). The inhibition in vivo at 20 mg/kg with Rattus norvegicus was found to be 16%.

On to `CCONC(=O)CNc1ncnc2c1c(-c1ccccc1)cn2[C@@H]1O[C@H](C)[C@@H](O)[C@H]1O`, for which the IC50 on Adenosine kinase is 5 nM. Moreover, the solubility in data set [1] came out at 535 µg/mL (≈ 1250 µM). Besides, in the data set with Rattus norvegicus, the inhibition in vivo at 20 mg/kg worked out at 0%.

With `C[C@H]1O[C@@H](n2cc(-c3ccccc3)c3c(Nc4ccc(F)cc4)ncnc32)[C@H](O)[C@@H]1O`, the solubility in data set [1] is less than 0.05 µg/mL.
